Legend:
[1] = system: Serum TSH; test: Levothyroxine dose for TSH suppression in thyroid cancer; assay type: in vivo, Indian thyroid cancer patients
In short: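 Follow-up visits of treated thyroid cancer outpatients were evaluated prospectively, recording age, sex, weight, initial ATA risk category, serum TSH and prescribed levothyroxine. Visits with suppressed TSH were selected and dose per kg body weight calculated. Mean, median, range and lowest dose/kg were derived.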

[2] = system: Serum TSH; details: ref the guidelines; cited from earlier work

patients receiving more than 2ug/kg in excess TSH suppression ([1]; 14 patients, TSH 0.01-0.09 mIU/L): 44%
Structure (SMILES): N[C@@H](Cc1cc(I)c(Oc2cc(I)c(O)c(I)c2)c(I)c1)C(=O)O [Levothyroxine]
patients with suppressed TSH values with less than 2ug/kg dose ([1]; 16 patients): 50%
mean suppressive dose ([1]; 36 patients, 90 follow-ups with suppressed TSH, SD 0.49): 2.21 ug/kg body weight
maximum dose ([1]; in vivo): 3.33 µg/kg
minimum dose required to keep the patient in suppression ([1]; in vivo): 1.29 µg/kg
dose required for long-term TSH suppression [2]: 2.2-2.7 ug/kg body weight

Source: paper PMC10798254 (Indian Journal of Nuclear Medicine : IJNM : The Official …, 2023)
